Assay results reported in ChEMBL document CHEMBL4610111, “Phenolic Compounds from Morus nigra Regulate Viability and Apoptosis of Pancreatic β-Cells Possibly via SERCA Activity” (ACS Med Chem Lett, 2020).
Active and inactive are the calls of the source. The calls are words filed in the database; no cut-off is given here.

Assays:
[1] = target: Sarcoplasmic/endoplasmic reticulum calcium ATPase 1 (Oryctolagus cuniculus, UniProt P04191); test: Inhibition of SERCA1 in NewZealand rabbit skeletal muscle SR vesicles using ATP as substrate incubated for 2 mins followed by Ca2+ addition by NADH coupled enzyme assay
Sequence of Sarcoplasmic/endoplasmic reticulum calcium ATPase 1 (P04191 whole entry): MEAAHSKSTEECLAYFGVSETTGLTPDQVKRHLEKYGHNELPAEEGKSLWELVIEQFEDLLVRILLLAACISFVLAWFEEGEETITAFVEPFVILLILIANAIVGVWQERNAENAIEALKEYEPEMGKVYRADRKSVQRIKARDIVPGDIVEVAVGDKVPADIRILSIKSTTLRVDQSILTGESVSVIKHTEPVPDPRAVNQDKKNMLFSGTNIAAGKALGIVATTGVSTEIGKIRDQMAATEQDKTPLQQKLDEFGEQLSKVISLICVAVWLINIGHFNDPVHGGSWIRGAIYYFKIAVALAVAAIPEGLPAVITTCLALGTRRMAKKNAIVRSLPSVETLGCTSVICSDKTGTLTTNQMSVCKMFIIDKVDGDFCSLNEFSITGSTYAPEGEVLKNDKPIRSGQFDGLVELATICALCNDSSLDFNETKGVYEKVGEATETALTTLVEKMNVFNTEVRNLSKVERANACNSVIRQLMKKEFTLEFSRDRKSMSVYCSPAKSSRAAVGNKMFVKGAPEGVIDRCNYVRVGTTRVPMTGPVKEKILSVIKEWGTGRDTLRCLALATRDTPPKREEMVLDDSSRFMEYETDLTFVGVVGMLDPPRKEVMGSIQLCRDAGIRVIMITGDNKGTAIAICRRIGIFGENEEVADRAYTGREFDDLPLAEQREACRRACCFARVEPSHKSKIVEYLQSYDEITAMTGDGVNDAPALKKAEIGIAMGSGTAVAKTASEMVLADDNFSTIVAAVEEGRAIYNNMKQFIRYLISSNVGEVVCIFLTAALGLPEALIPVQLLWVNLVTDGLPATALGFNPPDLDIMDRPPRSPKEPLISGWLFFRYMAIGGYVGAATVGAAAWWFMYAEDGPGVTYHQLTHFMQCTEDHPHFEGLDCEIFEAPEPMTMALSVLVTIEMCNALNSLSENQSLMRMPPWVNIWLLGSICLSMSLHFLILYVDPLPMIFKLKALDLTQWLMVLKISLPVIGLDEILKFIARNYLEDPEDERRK
Outline: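 SR vesicles (1 mg prot./ml) incubated with compound (10–70 μM) for 2 min at 37 °C, pH 7.2. Ca2+-ATPase rate measured by NADH-coupled enzyme assay as absorbance at 340 nm, 37 °C. Compared with untreated control; mean ± SD from at least three independent experiments.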

[2] = target: Sarcoplasmic/endoplasmic reticulum calcium ATPase 1 (Oryctolagus cuniculus) (UniProt P04191); test: Binding affinity to cytosolic region of SERCA1 ATP binding site in NewZealand rabbit SR vesicles assessed as conformational changes by measuring decrease in fluorescence intensity at IC50 incubated for 1 hr by FITC probe labeling based analysis
Sequence of Sarcoplasmic/endoplasmic reticulum calcium ATPase 1 (Oryctolagus cuniculus) (P04191 whole entry): as above
Outline: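 FITC labelling of SR vesicles (protein 12.5 mg/mL) after 1 h preincubation with compound, used as a probe of the cytosolic region of SERCA1. Figure legend states 30 min incubation at 20 mg/mL SR protein. Read-out is the decrease in FITC fluorescence versus untreated control. Mean ± SD from at least three independent experiments, each sample measured 2–3 times.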

[3] = target: Sarcoplasmic/endoplasmic reticulum calcium ATPase 1 (Oryctolagus cuniculus) (UniProt P04191); test: Binding affinity to transmembrane region of SERCA1A ATP binding site in NewZealand rabbit SR vesicles assessed as conformational changes by measuring intrinsic Trp fluorescence at IC50 incubated for 30 mins by spectrofluorometric analysis
Outline: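 SR vesicles (1 mg protein/mL) incubated 30 min with compound, at 37 °C per methods or room temperature per legend. Trp fluorescence excited at 295 nm, with emission maxima at 336 and 358 nm. Conformational change expressed as the I358/I336 ratio versus untreated control.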

[4] = target: Sarcoplasmic/endoplasmic reticulum calcium ATPase 1 (Rattus norvegicus) (UniProt Q64578); test: Inhibition of SERCA1 in glucose-stimulated rat INS-1E cells assessed as decline in insulin release preincubated for 24 hrs followed by glucose addition and measured after 30 mins by RIA
Sequence of Sarcoplasmic/endoplasmic reticulum calcium ATPase 1 (Rattus norvegicus) (Q64578 whole entry): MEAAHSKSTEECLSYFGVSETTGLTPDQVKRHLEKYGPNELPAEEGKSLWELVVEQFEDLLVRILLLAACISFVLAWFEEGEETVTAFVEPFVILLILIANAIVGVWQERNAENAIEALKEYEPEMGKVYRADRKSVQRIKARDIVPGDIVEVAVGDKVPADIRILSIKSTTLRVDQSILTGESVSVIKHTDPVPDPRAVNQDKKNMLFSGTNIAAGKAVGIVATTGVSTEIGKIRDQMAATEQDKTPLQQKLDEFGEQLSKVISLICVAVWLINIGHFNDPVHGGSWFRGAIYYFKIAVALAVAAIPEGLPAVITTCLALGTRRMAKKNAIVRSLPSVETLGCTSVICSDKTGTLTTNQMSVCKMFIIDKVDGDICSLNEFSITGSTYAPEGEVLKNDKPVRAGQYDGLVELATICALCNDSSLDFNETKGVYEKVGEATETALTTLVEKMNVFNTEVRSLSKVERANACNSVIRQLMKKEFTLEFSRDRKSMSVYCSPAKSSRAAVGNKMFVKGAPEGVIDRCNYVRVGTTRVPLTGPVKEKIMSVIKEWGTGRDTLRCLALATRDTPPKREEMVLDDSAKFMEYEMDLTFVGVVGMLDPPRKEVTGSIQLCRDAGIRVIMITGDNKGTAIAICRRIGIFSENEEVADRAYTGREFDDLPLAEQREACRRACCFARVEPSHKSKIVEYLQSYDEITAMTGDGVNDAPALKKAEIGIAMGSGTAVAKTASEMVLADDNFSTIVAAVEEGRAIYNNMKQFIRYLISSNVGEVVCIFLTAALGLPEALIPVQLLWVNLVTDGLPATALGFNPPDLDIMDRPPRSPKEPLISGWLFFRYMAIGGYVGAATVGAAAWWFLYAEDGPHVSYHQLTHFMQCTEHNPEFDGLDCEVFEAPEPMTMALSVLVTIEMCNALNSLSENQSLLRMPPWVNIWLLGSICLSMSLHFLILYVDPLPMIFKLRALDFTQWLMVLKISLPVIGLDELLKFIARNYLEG
Outline: (§1)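 INS-1E cells preincubated 24 h with compound, then washed and incubated 30 min at 37 °C in glucose-free KRBH. A further 30 min at 37 °C followed in KRBH containing 16.7 mM glucose. Insulin in collected supernatants determined by RIA with rat insulin standard.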

[5] = target: Sarcoplasmic/endoplasmic reticulum calcium ATPase 1 (Rattus norvegicus) (UniProt Q64578); test: Inhibition of SERCA1 in rat INS-1E cells assessed as induction of apoptosis by measuring decrease in living cells at IC50 for cell viability incubated for 24 hrs by Annexin V-FITC/propidium iodide staining based flow cytometry
Outline: (§2)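 INS-1E cells incubated 24 h with compound, then stained with Annexin V-FITC/propidium iodide. Living, early apoptotic and late apoptotic fractions scored by flow cytometry and compared with untreated cells.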

[6] = target: Sarcoplasmic/endoplasmic reticulum calcium ATPase 1 (Rattus norvegicus) (UniProt Q64578); test: Inhibition of SERCA1 in rat INS-1E cells assessed as induction of apoptosis by measuring increase in early apoptotic cells at IC50 for cell viability incubated for 24 hrs by Annexin V-FITC/propidium iodide staining based flow cytometry; outline: as §2
[7] = target: Sarcoplasmic/endoplasmic reticulum calcium ATPase 1 (Rattus norvegicus) (UniProt Q64578); test: Inhibition of SERCA1 in rat INS-1E cells assessed as induction of apoptosis by measuring increase in late apoptotic cells at IC50 for cell viability incubated for 24 hrs by Annexin V-FITC/propidium iodide staining based flow cytometry; outline: as §2
[8] = target: Sarcoplasmic/endoplasmic reticulum calcium ATPase 1 (Rattus norvegicus) (UniProt Q64578); test: Inhibition of SERCA1 in rat INS-1E cells assessed as insulin release preincubated for 24 hrs followed by incubation in glucose-free buffer and measured after 30 mins by RIA; format: cell-based; outline: as §1
INS-1E = test: Induction of SERCA2b expression in rat INS-1E cells at IC50 for cell viability incubated for 24 hrs by Western blot analysis; format: functional, cell-based
Outline: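 INS-1E cells grown in RPMI 1640 (11 mM glucose) were exposed to compound for 24 h, then lysed in ice-cold lysis buffer, homogenized through a needle and centrifuged. Lysates (15 μg/lane) separated by SDS-PAGE and immunoblotted for SERCA2. Signal normalized to β-actin and given as %, average of 3–6 experiments.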

| Compound | IC50 ([1]; read-out: IC50) | Activity [2] | Activity [3] | inhibition [4] | inhibition [5] | inhibition [6] | inhibition [7] | inhibition [8] | Activity (INS-1E) | IC50 ([1]; sr) |
| --- | --- | --- | --- | --- | --- | --- | --- | --- | --- | --- |
| COc1cc(O)c([C@@H]2CC(=O)c3c(O)cc(O)cc3O2)cc1C/C=C(\C)CCC=C(C)C | 35.6 µM | Active | Active | Active | Active | Active | Active | inactive | – | – |
| Cc1cc2c3c(c1)-c1c(O)cc(-c4cc5ccc(O)cc5o4)cc1O[C@@]3(c1ccc(O)cc1O)Oc1cc(O)ccc1-2 | 24.6 µM | inactive | inactive | Active | Active | Active | inactive | inactive | Active | – |
| CC(C)=CCC/C(C)=C/Cc1cc([C@@H]2CC(=O)c3c(O)cc(O)cc3O2)c(O)cc1O | 29.4 µM | Active | Active | Active | Active | Active | Active | inactive | – | – |
| CC(C)(O)C1Cc2cc3cc(-c4cc(O)cc(O)c4)oc3cc2O1 (stereo not drawn) [MORACIN O] | – | Active | Active | Active | Active | Active | inactive | inactive | – | Not Active |
| CC1(C)Oc2cc3oc(-c4cc(O)cc(O)c4)cc3cc2CC1O (stereo not drawn) [(+/-)-MORACIN P] | – | Active | Active | Active | Active | Active | inactive | inactive | – | Not Active |
| CC(C)=CCc1c(-c2ccc(O)cc2O)oc2c3c(cc(O)c2c1=O)OC(C)(C)C=C3 [MORUSIN] | 43.6 µM | Active | Active | Active | Active | inactive | Active | inactive | – | – |
| CC1=C[C@@H]2c3c(O)cc(-c4cc5ccc(O)cc5o4)cc3O[C@@]3(c4ccc(O)cc4O)Oc4cc(O)ccc4[C@@H](C1)[C@H]23 | 18.9 µM | inactive | inactive | Active | Active | Active | inactive | inactive | Active | – |
